Measurements taken from paper PMC8136437 (ACS chemical biology, 2020).

Key:
[1] = system: Rat-2 resistant clone 5-1 (HCK-YF mutant library); assay type: cell-based; details: resistant clone 5-1, 1 μM A-419259 vs DMSO
[2] = system: TF-1/FLT3-ITD cells expressing HCK-T338H; assay: Growth inhibition; assay type: cell-based, human
Procedure, shortened: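 TF-1 cells made cytokine-independent by retroviral FLT3-ITD transduction, then retrovirally transduced with wild-type or mutant HCK. Each population exposed to a wide range of test compound concentrations; viability read by Cell Titer-Blue. Each point in triplicate, normalized to DMSO (no inhibitor) control, plotted as mean ± SE. IC50 estimated by nonlinear regression fit of concentration-response curves.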

[3] = molecular target: kinome panel (HCK, other SRC-family members, FLT3 and other Class III receptor tyrosine kinases); details: KINOMEscan; cited from earlier work
[4] = system: Philadelphia chromosome-positive CML cells; details: at concentrations that did not directly inhibit BCR-ABL; cited from earlier work
HCK-T338M = HCK-T338M (Homo sapiens, UniProt P08631, T333M); assay: HCK activation loop autophosphorylation; assay type: cell-based
Sequence of HCK-T338M (P08631 22-526 T333M): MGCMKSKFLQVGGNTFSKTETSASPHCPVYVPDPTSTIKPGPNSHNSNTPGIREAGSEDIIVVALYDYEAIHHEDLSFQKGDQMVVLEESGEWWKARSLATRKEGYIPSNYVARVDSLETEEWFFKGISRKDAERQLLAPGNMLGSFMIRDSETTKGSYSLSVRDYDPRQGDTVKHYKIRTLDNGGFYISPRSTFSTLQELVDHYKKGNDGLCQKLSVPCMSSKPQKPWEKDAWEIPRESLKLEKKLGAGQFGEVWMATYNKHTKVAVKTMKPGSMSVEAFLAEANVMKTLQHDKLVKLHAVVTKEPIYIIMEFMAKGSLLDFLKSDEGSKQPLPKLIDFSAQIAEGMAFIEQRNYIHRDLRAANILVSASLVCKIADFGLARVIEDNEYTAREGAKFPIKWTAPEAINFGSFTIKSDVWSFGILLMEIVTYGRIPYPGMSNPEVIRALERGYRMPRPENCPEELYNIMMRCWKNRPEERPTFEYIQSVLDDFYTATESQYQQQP
Procedure, shortened: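 Transfected human 293T cells expressing the mutant kinase were treated with the test compound at 0, 100 or 1000 nM, with DMSO as the no-inhibitor control. HCK was immunoprecipitated and immunoblotted for pY416 and total HCK, then detected with infrared-dye secondary antibodies. The pY416/HCK signal ratio was normalized to DMSO; mean ± SE of two independent experiments.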

[5] = system: AML patient-derived xenografts; details: oral administration; cited from earlier work
HCK-T338H [6] = molecular target: T1, HCK-T338H (Homo sapiens, UniProt P08631, T333H); assay: HCK activation loop autophosphorylation; assay type: cell-based
T1 sequence (P08631 22-526 T333H): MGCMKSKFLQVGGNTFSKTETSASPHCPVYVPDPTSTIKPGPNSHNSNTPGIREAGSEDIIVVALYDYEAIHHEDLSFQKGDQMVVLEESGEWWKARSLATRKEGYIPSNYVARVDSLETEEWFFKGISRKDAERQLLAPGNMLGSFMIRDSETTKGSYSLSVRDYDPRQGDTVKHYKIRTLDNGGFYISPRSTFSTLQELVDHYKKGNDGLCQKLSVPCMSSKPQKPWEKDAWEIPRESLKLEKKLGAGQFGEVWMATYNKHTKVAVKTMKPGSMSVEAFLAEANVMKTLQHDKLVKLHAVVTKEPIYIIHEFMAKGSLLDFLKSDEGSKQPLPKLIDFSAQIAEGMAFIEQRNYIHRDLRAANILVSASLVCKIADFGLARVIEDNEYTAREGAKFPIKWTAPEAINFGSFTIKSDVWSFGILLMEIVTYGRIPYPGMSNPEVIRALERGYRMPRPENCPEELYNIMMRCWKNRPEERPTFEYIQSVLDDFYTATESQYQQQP
Procedure, shortened: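 GM-CSF-dependent TF-1 cells were made cytokine-independent by retroviral FLT3-ITD, then retrovirally transduced with mutant HCK. For kinase activity, cells were exposed to 0, 30, 100 or 300 nM test compound; HCK was immunoprecipitated and blotted for pY416 and total HCK (3 independent experiments, normalized to DMSO). IC50: Cell Titer-Blue viability across a concentration range, triplicate, DMSO-normalized, nonlinear regression.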

[7] = system: Rat-2 cells expressing HCK-YF; assay: Soft-agar colony-forming assay, Rat-2 fibroblasts transformed with HCK-YF; assay type: cell-based; details: 1 μM A-419259, soft agar, two weeks
Procedure, shortened: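 Rat-2 fibroblasts infected with 293T-produced retroviruses carrying the HCK-YF codon mutagenesis library, then G-418 selected. Cells plated in soft agar (semi-solid medium) with test compound at 1.0 μM, 5,000 cells per plate, selected two weeks. Picked colonies expanded in 2D without inhibitor, then re-assayed with test compound or DMSO carrier in triplicate. Colonies Wright-Giemsa stained and counted; mean ± SE.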

HCK-T338H [8] = molecular target: T1, HCK-T338H; assay: HCK activation loop autophosphorylation; assay type: cell-based; details: 293T cells, 100 and 1,000 nM A-419259

resistance of HCK-T338M autophosphorylation to A-419259 (HCK-T338M; 293T cells, 100 nM A-419259): complete resistance | resistance of HCK-T338M autophosphorylation to A-419259 (HCK-T338M; 293T cells, 1,000 nM A-419259): partial resistance | Tyr416 phosphorylation of HCK-T338H in the presence of A-419259 (HCK-T338H [6]; TF-1/FLT3-ITD cells, concentrations up to 100 nM): remained phosphorylated on Tyr416 | IC50 (HCK-T338H [6]; read-out: IC50, kinase inhibition, TF-1/FLT3-ITD cells expressing HCK-T338H): ~100 nM
Structure (SMILES): CN1CCN(C2CCC(n3cc(-c4ccc(Oc5ccccc5)cc4)c4c(N)ncnc43)CC2)CC1 (stereo not shown) [A-419259]
colony formation in the presence vs absence of A-419259 [1]: equal numbers of colonies in the presence or absence of A-419259 | sensitivity of TF-1/FLT3-ITD cells to growth inhibition ([2]; HCK-T338H expression vs wild-type HCK): reduced sensitivity | shift in the IC50 for growth suppression ([2]; HCK-T338H vs wild-type HCK in TF-1/FLT3-ITD cells): 2 fold | IC50 ([2]; read-out: IC50, growth suppression, TF-1/FLT3-ITD cells expressing HCK-T338H): ~100 nM | kinase specificity profile [3]: remarkably narrow specificity profile | growth arrest and apoptosis of CML cells [4]: induced growth arrest and apoptosis | activity in mice bearing AML patient-derived xenografts [5]: potent activity | colony formation by control cells expressing HCK-YF [7]: completely blocked colony formation | activation loop phosphorylation (pY416) of HCK-T338H (HCK-T338H [8]): no change in activation loop phosphorylation
